The structures appear in SMILES notation. pIC50: −log10 of the molar value. Activity calls are given as the source filed them. No cut-off for these calls is given here.

Series [1] deals with Vascular endothelial growth factor receptor 3 (Homo sapiens, UniProt P35916). In words: Inhibition of Flt4 (unknown origin) after 20 mins by scintillation counting. The essentials: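 Radiometric filter-plate kinase assay for Flt-1, Flt-4 and PDGFR-α. Buffer: 20 mM Tris-HCl pH 7.4, 3 mM MnCl2, 3 mM MgCl2, 50 μg/mL poly GluTyr, 100 mM NaCl, Na3VO4, DTT, 0.5% BSA. Kinase (55 ng) plus compound in 2% DMSO buffer; reaction started with 4 μM ATP/32P-ATP solution. Ran 20 min at room temperature, stopped with 30% TCA, washed with 15% TCA, scintillation counted.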
Vascular endothelial growth factor receptor 3, sequence (P35916 whole entry): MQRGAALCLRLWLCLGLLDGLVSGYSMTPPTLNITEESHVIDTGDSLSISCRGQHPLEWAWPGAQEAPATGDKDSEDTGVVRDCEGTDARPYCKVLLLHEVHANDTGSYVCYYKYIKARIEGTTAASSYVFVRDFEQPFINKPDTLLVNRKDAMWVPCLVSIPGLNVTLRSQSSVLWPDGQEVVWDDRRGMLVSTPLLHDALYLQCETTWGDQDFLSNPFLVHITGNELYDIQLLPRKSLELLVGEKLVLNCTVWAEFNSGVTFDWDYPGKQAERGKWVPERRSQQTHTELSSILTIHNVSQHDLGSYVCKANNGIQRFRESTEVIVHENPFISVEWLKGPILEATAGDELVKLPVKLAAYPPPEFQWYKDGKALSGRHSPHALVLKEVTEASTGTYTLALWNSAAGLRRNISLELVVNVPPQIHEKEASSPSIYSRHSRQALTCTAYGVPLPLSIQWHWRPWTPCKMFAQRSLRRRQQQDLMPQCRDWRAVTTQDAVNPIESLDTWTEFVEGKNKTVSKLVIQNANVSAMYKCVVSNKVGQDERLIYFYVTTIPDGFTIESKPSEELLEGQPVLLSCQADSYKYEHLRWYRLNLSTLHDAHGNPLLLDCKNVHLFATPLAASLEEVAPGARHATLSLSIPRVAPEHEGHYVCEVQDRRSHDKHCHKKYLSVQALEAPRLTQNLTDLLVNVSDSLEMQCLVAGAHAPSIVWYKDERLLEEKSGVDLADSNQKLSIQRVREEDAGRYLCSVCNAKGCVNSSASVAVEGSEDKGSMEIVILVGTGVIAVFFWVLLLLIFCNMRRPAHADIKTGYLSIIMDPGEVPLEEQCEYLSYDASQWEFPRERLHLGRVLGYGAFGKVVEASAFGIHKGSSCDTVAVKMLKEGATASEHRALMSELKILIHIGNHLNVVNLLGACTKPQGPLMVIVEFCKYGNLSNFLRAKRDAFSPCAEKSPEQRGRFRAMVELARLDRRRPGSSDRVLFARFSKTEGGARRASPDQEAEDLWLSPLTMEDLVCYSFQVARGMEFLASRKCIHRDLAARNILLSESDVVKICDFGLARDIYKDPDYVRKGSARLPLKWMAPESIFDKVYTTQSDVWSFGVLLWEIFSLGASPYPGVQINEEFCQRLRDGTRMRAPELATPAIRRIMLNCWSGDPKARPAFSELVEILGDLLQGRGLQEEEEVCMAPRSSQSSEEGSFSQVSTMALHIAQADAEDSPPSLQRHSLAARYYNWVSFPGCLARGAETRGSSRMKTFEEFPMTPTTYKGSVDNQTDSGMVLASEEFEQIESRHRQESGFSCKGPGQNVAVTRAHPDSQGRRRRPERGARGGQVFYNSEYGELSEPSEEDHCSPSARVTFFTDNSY

Series [2] addresses T1, Vascular endothelial growth factor receptor 1 (Homo sapiens, UniProt P17948). Nature of the series: Inhibition of GST-Flt1 kinase domain (unknown origin) expressed in baculovirus infected Sf9 cells after 20 mins by scintillation counting.
Series [3] has as its target Fibroblast growth factor receptor (Homo sapiens, UniProt P22607+P11362+P22455+P21802). Nature of the series: Inhibition of FGFR (unknown origin) after 20 mins by scintillation counting. In kind it is protein assay.
Series [4] has as its target Epidermal growth factor receptor (Homo sapiens, UniProt P00533). In words: Inhibition of EGFR (unknown origin) after 20 mins by scintillation counting.
The target of series [5] is Platelet-derived growth factor receptor alpha (Homo sapiens, UniProt P16234). Nature of the series: Inhibition of PDGFR-alpha (unknown origin) after 20 mins by scintillation counting.
Platelet-derived growth factor receptor alpha, sequence (P16234 whole entry): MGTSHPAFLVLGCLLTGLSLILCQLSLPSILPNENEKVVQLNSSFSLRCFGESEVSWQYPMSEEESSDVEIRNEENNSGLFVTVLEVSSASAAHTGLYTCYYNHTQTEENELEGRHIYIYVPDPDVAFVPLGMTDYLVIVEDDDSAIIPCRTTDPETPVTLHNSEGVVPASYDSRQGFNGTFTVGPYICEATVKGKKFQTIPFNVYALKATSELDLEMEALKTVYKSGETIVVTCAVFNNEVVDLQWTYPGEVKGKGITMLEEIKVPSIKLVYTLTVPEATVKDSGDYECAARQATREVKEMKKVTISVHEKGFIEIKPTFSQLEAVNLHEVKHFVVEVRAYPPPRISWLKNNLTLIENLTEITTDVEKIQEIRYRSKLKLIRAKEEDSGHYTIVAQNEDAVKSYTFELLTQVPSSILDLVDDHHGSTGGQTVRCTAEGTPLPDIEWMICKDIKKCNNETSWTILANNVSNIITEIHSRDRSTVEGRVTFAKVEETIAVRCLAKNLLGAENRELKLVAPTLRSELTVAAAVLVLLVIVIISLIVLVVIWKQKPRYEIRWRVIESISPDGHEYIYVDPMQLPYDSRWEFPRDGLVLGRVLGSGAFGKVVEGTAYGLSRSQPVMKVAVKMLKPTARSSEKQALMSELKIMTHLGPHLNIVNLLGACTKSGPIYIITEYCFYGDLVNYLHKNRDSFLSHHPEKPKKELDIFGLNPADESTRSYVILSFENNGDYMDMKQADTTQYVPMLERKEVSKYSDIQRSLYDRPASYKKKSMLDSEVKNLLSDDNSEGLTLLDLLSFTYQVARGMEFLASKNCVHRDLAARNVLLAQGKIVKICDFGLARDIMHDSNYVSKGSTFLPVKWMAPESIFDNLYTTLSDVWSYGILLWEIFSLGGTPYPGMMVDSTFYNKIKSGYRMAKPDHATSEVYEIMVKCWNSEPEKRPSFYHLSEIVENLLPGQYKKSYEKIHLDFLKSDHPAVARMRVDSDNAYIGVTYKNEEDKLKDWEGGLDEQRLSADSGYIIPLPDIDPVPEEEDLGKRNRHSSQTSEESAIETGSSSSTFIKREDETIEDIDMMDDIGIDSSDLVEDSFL
Series [6] deals with Platelet-derived growth factor receptor beta (Homo sapiens, UniProt P09619). In words: Inhibition of PDGFR-beta (unknown origin) after 20 mins by scintillation counting.
Series [7] addresses T1, Vascular endothelial growth factor receptor 1. Nature of the series: Inhibition of ligand-induced phosphorylation of Flt-1 (unknown origin) overexpressed in NIH-3T3 cells at 10 uM after 2 hrs by immunoblotting. In kind it is cell-based. The following applies: NIH3T3. The method in brief: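 Subconfluent NIH3T3-Flt-1 cells were serum-starved 16 h, exposed to samples for 2 h, then stimulated 5 min with 50 ng/mL recombinant human VEGF-A. Cells were lysed in HEPES/Triton buffer containing Na3VO4, PMSF and aprotinin. Lysates were immunoblotted with anti-phosphotyrosine, anti-Flt-1 and anti-actin antibodies.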
(Immunoblotting shows a protein as a band on a membrane.)

In series [8] the test system is NIH3T3. In words: Cytotoxicity against mouse NIH/3T3 cells overexpressing Flt-1 (unknown origin) after 48 hrs. It is filed as cell-based. To be noted: nih3t3, 48 h. The method in brief:
(§1)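 MTT viability assay: NIH3T3-Flt-1 or NIH3T3-KDR cells, grown in DMEM with 10% FCS, glutamine and 200 μg/mL G418, were seeded at 3 × 10^3 cells/well with or without test samples and incubated 2 days. MTT was then added for 2 h, formazan dissolved overnight in 10% SDS, and absorbance read at 570 nm.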

The target of series [9] is Vascular endothelial growth factor receptor 2 (Homo sapiens, UniProt P35968).
Vascular endothelial growth factor receptor 2, sequence (P35968 whole entry): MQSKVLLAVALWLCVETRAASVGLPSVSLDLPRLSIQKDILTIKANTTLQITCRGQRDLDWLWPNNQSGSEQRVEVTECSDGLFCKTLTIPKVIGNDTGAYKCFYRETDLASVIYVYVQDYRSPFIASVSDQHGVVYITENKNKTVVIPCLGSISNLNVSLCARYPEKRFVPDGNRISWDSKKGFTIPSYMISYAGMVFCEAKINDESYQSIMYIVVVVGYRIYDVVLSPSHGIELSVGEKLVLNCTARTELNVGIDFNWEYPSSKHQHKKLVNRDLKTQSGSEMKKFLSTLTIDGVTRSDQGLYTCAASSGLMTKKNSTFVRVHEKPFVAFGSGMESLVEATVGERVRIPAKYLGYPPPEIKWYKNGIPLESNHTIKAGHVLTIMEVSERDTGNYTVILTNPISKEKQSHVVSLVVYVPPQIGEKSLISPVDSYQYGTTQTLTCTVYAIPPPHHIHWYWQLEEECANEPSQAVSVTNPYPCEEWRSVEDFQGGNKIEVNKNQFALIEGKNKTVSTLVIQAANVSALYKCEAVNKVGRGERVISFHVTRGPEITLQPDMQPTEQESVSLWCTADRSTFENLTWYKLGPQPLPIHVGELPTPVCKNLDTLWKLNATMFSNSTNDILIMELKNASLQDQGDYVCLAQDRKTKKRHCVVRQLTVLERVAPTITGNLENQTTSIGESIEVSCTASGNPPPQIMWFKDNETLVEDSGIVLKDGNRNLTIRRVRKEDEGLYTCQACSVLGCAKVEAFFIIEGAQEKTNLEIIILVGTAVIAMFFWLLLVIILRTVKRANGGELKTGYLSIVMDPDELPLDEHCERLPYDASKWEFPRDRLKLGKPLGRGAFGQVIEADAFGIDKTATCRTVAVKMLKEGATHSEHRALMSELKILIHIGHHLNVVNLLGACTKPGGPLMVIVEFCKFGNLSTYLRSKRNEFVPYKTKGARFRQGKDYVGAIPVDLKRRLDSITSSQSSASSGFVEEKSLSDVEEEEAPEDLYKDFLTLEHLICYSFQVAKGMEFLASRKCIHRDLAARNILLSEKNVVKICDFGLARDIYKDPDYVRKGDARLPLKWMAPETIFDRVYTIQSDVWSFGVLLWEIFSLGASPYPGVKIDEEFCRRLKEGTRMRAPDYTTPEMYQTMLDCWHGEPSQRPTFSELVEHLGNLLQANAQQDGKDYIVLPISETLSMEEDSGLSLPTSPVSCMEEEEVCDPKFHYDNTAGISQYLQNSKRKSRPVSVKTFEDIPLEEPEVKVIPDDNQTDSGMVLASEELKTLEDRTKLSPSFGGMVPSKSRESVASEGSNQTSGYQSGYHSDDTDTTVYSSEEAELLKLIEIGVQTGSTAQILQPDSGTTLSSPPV
For series [10], the system named is NIH3T3. In words: Cytotoxicity against mouse NIH/3T3 cells overexpressing Flt-1 (unknown origin) at 10 uM after 2 hrs. In kind it is cell-based. To be noted: nih3t3, 2 h.
Series [11] deals with NIH3T3. In words: Cytotoxicity against mouse NIH/3T3 cells overexpressing KDR (unknown origin) after 48 hrs. In kind it is cell-based. To be noted: nih3t3, 48 h. The method in brief:
as §1

T1 sequence (P17948 whole entry, the tested form may be a part): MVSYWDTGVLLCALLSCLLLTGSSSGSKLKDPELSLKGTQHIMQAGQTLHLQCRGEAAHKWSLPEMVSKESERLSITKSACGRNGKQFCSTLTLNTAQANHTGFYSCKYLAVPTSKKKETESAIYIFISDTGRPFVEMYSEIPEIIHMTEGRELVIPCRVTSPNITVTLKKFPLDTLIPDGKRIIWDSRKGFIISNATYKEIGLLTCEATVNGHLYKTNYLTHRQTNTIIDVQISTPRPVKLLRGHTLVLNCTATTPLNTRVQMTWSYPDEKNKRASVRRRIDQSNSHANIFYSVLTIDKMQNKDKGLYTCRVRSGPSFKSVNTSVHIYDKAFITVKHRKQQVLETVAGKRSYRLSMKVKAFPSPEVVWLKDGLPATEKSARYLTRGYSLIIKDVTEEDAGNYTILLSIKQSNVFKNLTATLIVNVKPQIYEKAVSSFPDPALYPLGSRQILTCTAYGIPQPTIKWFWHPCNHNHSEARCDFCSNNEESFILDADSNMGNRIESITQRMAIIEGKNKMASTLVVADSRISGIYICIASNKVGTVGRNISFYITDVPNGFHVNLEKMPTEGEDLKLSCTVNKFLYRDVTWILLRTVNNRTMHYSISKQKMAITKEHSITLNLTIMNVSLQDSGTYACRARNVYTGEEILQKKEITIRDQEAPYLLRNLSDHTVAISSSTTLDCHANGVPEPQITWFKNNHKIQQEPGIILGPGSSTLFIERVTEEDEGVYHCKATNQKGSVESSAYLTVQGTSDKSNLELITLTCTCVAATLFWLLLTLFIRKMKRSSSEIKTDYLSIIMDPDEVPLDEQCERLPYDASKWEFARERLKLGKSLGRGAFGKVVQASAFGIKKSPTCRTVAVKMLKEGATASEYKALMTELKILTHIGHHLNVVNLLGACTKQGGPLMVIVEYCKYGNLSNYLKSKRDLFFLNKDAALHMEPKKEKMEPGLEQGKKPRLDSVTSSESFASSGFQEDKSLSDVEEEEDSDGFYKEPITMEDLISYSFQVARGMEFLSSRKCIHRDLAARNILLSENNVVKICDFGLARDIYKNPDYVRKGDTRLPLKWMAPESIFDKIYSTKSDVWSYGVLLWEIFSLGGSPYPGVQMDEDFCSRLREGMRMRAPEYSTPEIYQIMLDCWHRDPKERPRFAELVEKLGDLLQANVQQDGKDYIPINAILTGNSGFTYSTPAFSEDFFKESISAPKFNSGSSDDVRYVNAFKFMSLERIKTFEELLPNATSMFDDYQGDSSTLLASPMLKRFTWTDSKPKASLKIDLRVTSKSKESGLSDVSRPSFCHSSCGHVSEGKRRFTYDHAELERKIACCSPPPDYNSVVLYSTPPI

One may read the pIC50 as −log10 of the IC50, conventionally taken in molar units. Low values mean a large IC50, high ones a small IC50. As for `Cc1cc(C)c(/C=C2\C(=O)Nc3ccccc32)[nH]1` [SEMAXANIB], the pIC50 in series [1] is 6.30.

The term IC50 denotes the concentration that inhibits the measured activity by half. A lower IC50 goes with greater potency in that assay. As for `NC(=O)C1=C(N)C(=O)C=C(Nc2ccccc2O)C1=O` [VEGFRECINE], the pIC50 in series [2] is 7.74; in series [4], 5.59; in series [5] it was 5.49; in [6], 6.32; in series [9], 7.96; in series [1], 8.74. The same molecule registered an IC50 in [3] of 730 nM. For the same molecule, the result in [7] was Active. The Activity in series [8] was 3 µM; in series [10], “Non-toxic”; in series [11] it was 12 µM.

Values taken from ChEMBL document CHEMBL2331471, “Vegfrecine, an inhibitor of VEGF receptor tyrosine kinases isolated from the culture broth of Streptomyces sp” (J Nat Prod, 2013).
